In article PMC5019276 (International Journal of Nanomedicine, 2016):
≈ marks a conversion by molar mass, not a printed value.

How the values were obtained:
[1] = In vitro drug release by dialysis; assay type: physicochemical; conditions: pH 2.0, 5.0 and 6.8, after 72 hours
In short: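 Dialysis (MWCO 6–8 kDa): 2.5 mL of nanoparticle or free-drug solution (drug 0.2 mg/mL) against 10 mL medium. Media were 0.05 M glycine–HCl pH 2.0, 0.05 M phosphate pH 5.0 and 0.05 M phosphate pH 6.8, each with 1% ascorbic acid and 0.1% BHT. Stirred at 37°C for 72 h; 3.0 mL withdrawn at intervals and replaced. Drug measured by C18 HPLC at 420 nm. Run three times.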

HT-29 cells [2] = test: In vitro cytotoxicity, MTT assay; assay type: cell-based; conditions: Homo sapiens, HT-29, read-out: IC50 (half maximal inhibitory concentration)
In short: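 HT-29 cells were grown in RPMI-1640 with 10% FBS and 1% penicillin/streptomycin. They were seeded at 3–5×10^4 cells/well and cultured 24 h at 37°C in humid 5% CO2. Drug-loaded and blank nanoparticles were then tested by MTT, with absorbance read at 490 nm. Viability (%) = absorbance of treated cells / absorbance of untreated cells × 100. Triplicates; mean ± SD (n=3).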

HT-29 cells [3] = test: Intracellular uptake by fluorescence microscopy; assay type: cell-based, Human; conditions: 7.5 μg/mL, 3 hours, 37°C
In short: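 HT-29 cells were seeded at 2.5×10^4 cells/well and incubated overnight at 37°C in 5% CO2. They were exposed to free drug or drug-loaded nanoparticles at 7.5 μg/mL for 3 h at 37°C, with untreated and blank-nanoparticle controls. Cells were rinsed three times with 37°C PBS. Imaging used fluorescence microscopy with 420–490 nm excitation and 490–560 nm emission.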

[4] = In vivo oral administration and pharmacokinetics; parameters: species or system rats; conditions: plasma, 100 mg/kg

release after 72 hours (in words) [1]: completed its release/diffusion
Cmax ([4]; male, Sprague Dawley, rat, po): 11000 ± 1170 ng/mL
MRT last ([4]; male, Sprague Dawley, rat, po): 4.33 ± 0.67 h
Tmax ([4]; male, Sprague Dawley, rat, po): 1 h
half-life ([4]; male, Sprague Dawley, rat, po): 0.9 ± 0.89 h
AUC0–24 hours ([4]; oral): 65120 ± 7420 ng·h/mL
SMILES: COc1cc(/C=C/C(=O)CC(=O)/C=C/c2ccc(O)c(OC)c2)ccc1O [Cur, Curcumin]
IC50 (HT-29 cells [2]): 28.5 µg/mL (≈ 77.4 µM)
fluorescence of cells (cell uptake) (HT-29 cells [3]): relatively faint
